Measurements: ChEMBL document CHEMBL4330057, “Second generation of diazachrysenes: Protection of Ebola virus infected mice and mechanism of action” (Eur J Med Chem, 2019)
Active and inactive are the calls of the source. No cut-off for these calls is given here.

How the values were obtained:
[1] = Toxicity in 6 hrs post fertilized zebrafish embryo assessed as tail detachment up to 50 uM up to 120 hrs post fertilization by inverted microscopic method; set-up: species or system Danio rerio; settings: in vivo
[2] = Toxicity in 6 hrs post fertilized zebrafish embryo assessed as teratogenic effect by measuring yolk absorption up to 50 uM up to 120 hrs post fertilization by inverted microscopic method; set-up: species or system Danio rerio; settings: in vivo
[3] = Toxicity in 6 hrs post fertilized zebrafish embryo assessed as teratogenic effect by measuring growth retardation up to 50 uM up to 120 hrs post fertilization by inverted microscopic method; set-up: species or system Danio rerio; settings: in vivo
[4] = Toxicity in 6 hrs post fertilized zebrafish embryo assessed as teratogenic effect by measuring malformation of eyes up to 50 uM up to 120 hrs post fertilization by inverted microscopic method; set-up: species or system Danio rerio; settings: in vivo
[5] = Toxicity in 6 hrs post fertilized zebrafish embryo assessed as teratogenic effect by measuring malformation of head up to 50 uM up to 120 hrs post fertilization by inverted microscopic method; format: tissue-based, Danio rerio; settings: in vivo
[6] = Toxicity in 6 hrs post fertilized zebrafish embryo assessed as teratogenic effect by measuring scoliosis up to 50 uM up to 120 hrs post fertilization by inverted microscopic method; set-up: species or system Danio rerio; settings: in vivo
Ebolavirus = test: Antiviral activity against Ebolavirus H. sapiens-wt/1995/Kikwit-9510621 infected in African green monkey Vero cells assessed as inhibition of viral infection pretreated for 2 hrs followed by viral infection and measured after 48 hrs by EboV GP immunostaining based high content imaging analysis; format: functional, organism-based; settings: Orthoebolavirus, H. sapiens-wt/1995/Kikwit-9510621, Vero
[7] = Toxicity in 6 hrs post fertilized zebrafish embryo assessed as teratogenic effect by measuring liver morphology and color up to 50 uM up to 120 hrs post fertilization by inverted microscopic method; format: tissue-based, Danio rerio; settings: in vivo
[8] = Toxicity in 6 hrs post fertilized zebrafish embryo assessed as teratogenic effect by measuring effect on heart beat frequency up to 50 uM up to 120 hrs post fertilization by inverted microscopic method; set-up: species or system Danio rerio; settings: in vivo
[9] = Toxicity in 6 hrs post fertilized zebrafish embryo assessed as teratogenic effect by measuring yolk edema up to 50 uM up to 120 hrs post fertilization by inverted microscopic method; set-up: species or system Danio rerio; settings: in vivo
Zaire ebolavirus = test: Antiviral activity against VSV pseudotyped Ebolavirus Mayinga expressing GFP infected in human HeLa cells assessed as inhibition of viral infection at 10 uM pre-incubated for 2 hrs followed by viral infection and measured after 8 hrs by cell mask deep red staining based assay; format: functional, organism-based; settings: 1976
Outline: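 HeLa cells pretreated 2 h with compound, then infected with rVSV-EBOV-GP-GFP (8 h) or VSV-GFP (6 h), and stained with Cell Mask Deep Red. Relative inhibition = 1 minus (% GFP-expressing cells normalised to mock). Mean ± SD of three replicates, representative of three independent experiments.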

HeLa [10] = test: Inhibition of lysosome fusion with autophagosome in human HeLa cells harboring GFP-LC3 assessed as increase in GFP-LC3-2 clustering at <50 uM after 6 hrs by Western blot analysis; format: functional, subcellular
Outline: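 HeLa cells were exposed to compound for 6 h, then lysed and analysed by Western blot.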

[11] = Toxicity in 6 hrs post fertilized zebrafish embryo assessed as teratogenic effect by measuring malformation of tail up to 50 uM up to 120 hrs post fertilization by inverted microscopic method; format: tissue-based, Danio rerio; settings: in vivo
[12] = Toxicity in 6 hrs post fertilized zebrafish embryo assessed as teratogenic effect by measuring malformation of sacculi/otoliths up to 50 uM up to 120 hrs post fertilization by inverted microscopic method; set-up: species or system Danio rerio; settings: in vivo
[13] = Toxicity in 6 hrs post fertilized zebrafish embryo assessed as teratogenic effect by measuring pericardial edema up to 50 uM up to 120 hrs post fertilization by inverted microscopic method; set-up: species or system Danio rerio; settings: in vivo
HeLa [14] = test: Induction of lysosomotropism in human HeLa cells infected with Ebolavirus assessed as increase in lysosome concentration in juxtanuclear region at 10 uM for 2 hrs by acridine orange staining based assay; format: functional, cell-based
Outline: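 HeLa cells were pretreated with compound for 2 h, then given acridine orange for 30 min and washed. Red AO fluorescence in acidic compartments was imaged, and total intensity and average area were scored by high-content imaging. Eight wells per point, about 3000 cells/well, mean ± SD, representative of three independent experiments.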

[15] = target: Cathepsin B (Homo sapiens) (UniProt P07858); test: Inhibition of cathepsin B activity in human HeLa cells at 10 uM after 12 hrs by magic red substrate based fluorescence assay; format: cell-based
Outline: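 HeLa cells were exposed to compound for 12 h, then given the Magic Red cathepsin B peptide reporter, washed, and imaged at Ex/Em 590/630. Total intensity and average area of red fluorescence were scored by high-content analysis. Eight wells per point, about 3000 cells/well, mean ± SD, three independent experiments.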

[16] = Toxicity in 6 hrs post fertilized zebrafish embryo assessed as teratogenic effect by measuring effect on blood circulation up to 50 uM up to 120 hrs post fertilization by inverted microscopic method; set-up: species or system Danio rerio; settings: in vivo
[17] = Myelotoxicity in 6 hrs post fertilized transgenic mpx:GFP zebrafish embryo assessed as reduction in neutrophil occurrence at >= 80 uM measured at 72 hrs hrs post fertilization by fluorescence assay; set-up: species or system Danio rerio
[18] = Hepatotoxicity in 6 hrs post fertilized transgenic l-fabp:EGFP zebrafish embryo assessed as change in liver area index up to 30 uM up to 120 hrs post fertilization by fluorescence assay; format: toxicity, Danio rerio; settings: in vivo
Outline: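 Tg(l-fabp:EGFP) zebrafish embryos exposed from 6 hpf. At 120 hpf, liver area index (liver area/lateral body area) and liver fluorescence assessed by in vivo imaging.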

[19] = Hepatotoxicity in 72 hrs post fertilized transgenic l-fabp:EGFP zebrafish embryo assessed as change in liver fluorescence up to 80 uM up to 120 hrs post fertilization by fluorescence assay; format: toxicity, Danio rerio; settings: in vivo
Outline: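 Transgenic Tg(l-fabp:EGFP) zebrafish with fluorescent liver, exposed to compound added at 72 hpf. Liver imaged in vivo at 120 hpf. Read-outs were liver fluorescence and liver area index (liver area divided by lateral body area).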

HeLa [20] = test: Induction of lysosomotropism in human HeLa cells infected with Ebolavirus assessed as increase in fluorescence intensity of acid compartments at 10 uM for 1 hr by Lysosensor DND189 staining based assay; format: functional, cell-based
Outline: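 HeLa cells were pretreated 1 h with compound (Bafilomycin A1 at 0.01 μM as acidification control), then stained with LysoSensor DND 189 for 10 min and washed. Live imaging at Ex/Em 443/505 nm. Fluorescence intensity per area was quantified by image analysis. Eight wells per point, about 3000 cells/well, mean ± SD, three independent experiments.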

[21] = Toxicity in 6 hrs post fertilized zebrafish embryo assessed as teratogenic effect by measuring malformation of notochord up to 50 uM up to 120 hrs post fertilization by inverted microscopic method; format: tissue-based, Danio rerio; settings: in vivo

SMILES: CCN(CC)CCCC(C)Nc1ccnc2cc(Cl)ccc12 (stereo not drawn) [CHLOROQUINE]
- Activity [1]: Non-Toxic
- Activity [2]: Non-Toxic
- Activity [3]: Non-Toxic
- Activity [4]: Non-Toxic
- Activity [5]: Non-Toxic
- Activity [6]: Non-Toxic
- EC50 (Ebolavirus): 16 µM
- Activity [7]: Non-Toxic
- Activity [8]: Non-Toxic
- Activity [9]: Non-Toxic
- Activity (Zaire ebolavirus): Active
- inhibition (HeLa [10]): inactive
- Activity [11]: Non-Toxic
- Activity [12]: Non-Toxic
- Activity [13]: Non-Toxic
- Activity (HeLa [14]): Active
- inhibition [15]: inactive
- Activity [16]: Non-Toxic
- Activity [17]: Toxic
- Activity [18]: Toxic
- Activity [19]: Toxic
- Activity (HeLa [20]): inactive
- Activity [21]: Non-Toxic
